Results on twelve substances are retold here after publication PMC2637182 (Journal of the American Chemical Society, 2008).

Common to all, as to assay: Continuous fluorescence kinase assay, kinetic parameters of the substrate
What all share (assay type): biochemical

In experiment [1] the target is Src (Homo sapiens, UniProt P12931). Conditions: for Km / Vmax: initial slopes, direct fit of ν vs [S], Briggs-Haldane equation, mean ± s.e.m. of triplicate, SEM; for Catalytic Efficiency: kcat/KM (min^-1 μM^-1) normalized to the BTF substrate. The procedure, abridged:
(§1)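 Sox-labelled peptide substrates were phosphorylated by the kinase and monitored continuously by fluorescence (λex 360 nm, λem 485 nm) in a fluorometer or a 96-well plate reader. KM and Vmax came from initial slopes, corrected for substrate and product fluorescence, and a direct Briggs-Haldane fit of ν vs [S]. Values are mean ± s.e.m. of triplicates. kcat/KM was normalized to the BTF substrate within each kinase.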

Experiment [2] deals with MK2 (Homo sapiens, UniProt P49137). Particulars: initial slopes, direct fit of ν vs [S], Briggs-Haldane equation, mean ± s.e.m. of triplicate, SEM. The method in brief:
(§2)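 Sox-containing peptide substrate becomes fluorescent on phosphorylation through Mg2+ chelation-enhanced fluorescence. Fluorescence was read continuously at λex 360 nm and λem 485 nm. Reaction components were simply mixed, and the reaction was run in a fluorometer or in a 96-well fluorescence plate reader. Rates at varied substrate levels were fitted directly as ν vs [S] to the Briggs-Haldane equation. Each was run in triplicate.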

In experiment [3] the target is PKA (Homo sapiens, UniProt P17612). Particulars: for Km / Vmax: initial slopes, direct fit of ν vs [S], Briggs-Haldane equation, mean ± s.e.m. of triplicate, SEM. The method in brief:
as §1

The target in experiment [4] is Akt1 (Homo sapiens, UniProt P31749). Particulars: initial slopes, direct fit of ν vs [S], Briggs-Haldane equation, mean ± s.e.m. of triplicate, SEM. The method in brief:
as §2

For experiment [5], the target named is Pim2 (Homo sapiens, UniProt Q9P1W9). Conditions: initial slopes, direct fit of ν vs [S], Briggs-Haldane equation, mean ± s.e.m. of triplicate, SEM.
Experiment [6] has as its target Abl (Homo sapiens, UniProt P00519). Conditions: initial slopes, direct fit of ν vs [S], Briggs-Haldane equation, mean ± s.e.m. of triplicate, SEM. The procedure, abridged: as §2
The target in experiment [7] is PKCβI (Homo sapiens, UniProt P05771).
The target in experiment [8] is IRK (Homo sapiens, UniProt P06213). Conditions: for Km / Vmax: initial slopes, direct fit of ν vs [S], Briggs-Haldane equation, mean ± s.e.m. of triplicate, SEM; for Catalytic Efficiency: kcat/KM (min^-1 μM^-1) normalized to the BTF substrate. The method in brief:
as §1

In experiment [9] the target is PKCδ (Homo sapiens, UniProt Q05655).
The mark [10] stands for this setting: initial slopes, direct fit of ν vs [S], Briggs-Haldane equation, mean ± s.e.m. of triplicate, NS = Not a Substrate, SEM.

Sequence of PKCβI (P05771 whole entry): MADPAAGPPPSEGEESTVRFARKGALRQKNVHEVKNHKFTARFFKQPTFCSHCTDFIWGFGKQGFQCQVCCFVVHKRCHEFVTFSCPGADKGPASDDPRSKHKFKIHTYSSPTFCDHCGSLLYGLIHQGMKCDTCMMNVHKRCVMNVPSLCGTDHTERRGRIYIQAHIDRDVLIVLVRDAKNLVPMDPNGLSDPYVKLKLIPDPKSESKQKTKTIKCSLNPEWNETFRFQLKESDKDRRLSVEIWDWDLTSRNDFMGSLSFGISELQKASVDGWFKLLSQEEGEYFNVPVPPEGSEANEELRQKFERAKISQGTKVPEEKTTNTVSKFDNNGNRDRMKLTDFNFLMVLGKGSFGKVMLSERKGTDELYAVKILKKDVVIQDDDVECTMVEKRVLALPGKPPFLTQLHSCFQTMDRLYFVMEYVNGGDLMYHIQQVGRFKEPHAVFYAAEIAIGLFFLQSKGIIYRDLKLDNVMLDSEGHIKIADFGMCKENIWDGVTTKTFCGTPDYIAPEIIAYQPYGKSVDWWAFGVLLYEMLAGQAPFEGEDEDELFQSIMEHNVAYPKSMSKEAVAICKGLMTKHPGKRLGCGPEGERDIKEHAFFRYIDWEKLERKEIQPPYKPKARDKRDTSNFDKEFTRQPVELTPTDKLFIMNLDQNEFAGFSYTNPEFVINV
Sequence of PKCδ (Q05655 whole entry): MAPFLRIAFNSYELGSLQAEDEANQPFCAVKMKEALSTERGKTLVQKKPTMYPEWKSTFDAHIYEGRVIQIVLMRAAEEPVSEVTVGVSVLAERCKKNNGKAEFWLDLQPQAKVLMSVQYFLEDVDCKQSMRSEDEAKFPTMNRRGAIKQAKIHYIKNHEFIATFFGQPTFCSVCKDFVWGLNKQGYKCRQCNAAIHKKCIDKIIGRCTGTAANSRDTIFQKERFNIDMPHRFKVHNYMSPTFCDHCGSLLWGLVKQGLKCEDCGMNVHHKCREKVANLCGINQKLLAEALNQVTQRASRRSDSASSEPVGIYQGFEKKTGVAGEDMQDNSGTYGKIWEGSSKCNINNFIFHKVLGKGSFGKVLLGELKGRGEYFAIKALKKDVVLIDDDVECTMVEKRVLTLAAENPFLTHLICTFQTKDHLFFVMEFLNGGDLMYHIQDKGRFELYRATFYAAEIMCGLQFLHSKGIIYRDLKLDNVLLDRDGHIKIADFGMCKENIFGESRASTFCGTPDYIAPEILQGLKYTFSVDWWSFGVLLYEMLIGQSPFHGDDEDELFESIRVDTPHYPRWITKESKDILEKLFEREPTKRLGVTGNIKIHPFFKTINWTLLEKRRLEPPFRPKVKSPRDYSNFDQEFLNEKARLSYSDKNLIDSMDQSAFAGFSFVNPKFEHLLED
Sequence of IRK (P06213 1012-1310 limits assumed): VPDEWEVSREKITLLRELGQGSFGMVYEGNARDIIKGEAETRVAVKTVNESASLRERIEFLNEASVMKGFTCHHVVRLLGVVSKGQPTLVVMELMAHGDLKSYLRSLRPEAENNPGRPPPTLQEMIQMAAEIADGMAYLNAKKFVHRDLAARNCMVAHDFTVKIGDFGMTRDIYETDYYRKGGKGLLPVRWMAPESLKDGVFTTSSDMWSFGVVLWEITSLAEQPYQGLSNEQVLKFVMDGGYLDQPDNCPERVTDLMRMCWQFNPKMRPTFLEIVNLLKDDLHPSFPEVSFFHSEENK
Sequence of Abl (P00519 whole entry, species assumed): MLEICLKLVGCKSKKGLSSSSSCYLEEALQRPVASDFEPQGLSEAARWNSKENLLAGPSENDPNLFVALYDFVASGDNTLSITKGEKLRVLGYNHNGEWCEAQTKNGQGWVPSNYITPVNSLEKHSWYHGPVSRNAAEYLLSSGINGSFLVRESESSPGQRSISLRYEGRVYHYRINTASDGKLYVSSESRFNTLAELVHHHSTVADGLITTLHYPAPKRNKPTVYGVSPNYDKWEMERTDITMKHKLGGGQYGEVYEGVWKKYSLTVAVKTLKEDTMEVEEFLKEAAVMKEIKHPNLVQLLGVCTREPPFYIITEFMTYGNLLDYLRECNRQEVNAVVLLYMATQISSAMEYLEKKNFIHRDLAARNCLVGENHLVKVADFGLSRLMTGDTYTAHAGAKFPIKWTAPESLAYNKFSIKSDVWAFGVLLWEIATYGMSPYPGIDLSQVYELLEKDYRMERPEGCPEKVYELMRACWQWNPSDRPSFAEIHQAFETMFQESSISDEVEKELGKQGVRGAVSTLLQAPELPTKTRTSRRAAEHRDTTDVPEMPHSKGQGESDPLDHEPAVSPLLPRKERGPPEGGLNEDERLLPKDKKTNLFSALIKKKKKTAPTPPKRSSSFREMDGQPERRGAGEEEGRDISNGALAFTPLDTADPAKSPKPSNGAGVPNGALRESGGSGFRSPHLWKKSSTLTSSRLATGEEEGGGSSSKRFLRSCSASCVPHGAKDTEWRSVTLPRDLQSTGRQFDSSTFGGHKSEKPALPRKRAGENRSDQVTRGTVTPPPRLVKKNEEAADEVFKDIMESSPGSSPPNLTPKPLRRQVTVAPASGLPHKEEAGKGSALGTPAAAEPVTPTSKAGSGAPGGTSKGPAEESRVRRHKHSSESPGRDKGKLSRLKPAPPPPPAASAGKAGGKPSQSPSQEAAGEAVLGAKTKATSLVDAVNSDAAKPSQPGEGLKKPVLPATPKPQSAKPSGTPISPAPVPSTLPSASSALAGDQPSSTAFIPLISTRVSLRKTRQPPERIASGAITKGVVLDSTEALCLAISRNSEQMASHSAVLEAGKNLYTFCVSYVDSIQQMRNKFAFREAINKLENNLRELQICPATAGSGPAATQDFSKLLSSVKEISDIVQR
Sequence of MK2 (P49137 whole entry, species assumed): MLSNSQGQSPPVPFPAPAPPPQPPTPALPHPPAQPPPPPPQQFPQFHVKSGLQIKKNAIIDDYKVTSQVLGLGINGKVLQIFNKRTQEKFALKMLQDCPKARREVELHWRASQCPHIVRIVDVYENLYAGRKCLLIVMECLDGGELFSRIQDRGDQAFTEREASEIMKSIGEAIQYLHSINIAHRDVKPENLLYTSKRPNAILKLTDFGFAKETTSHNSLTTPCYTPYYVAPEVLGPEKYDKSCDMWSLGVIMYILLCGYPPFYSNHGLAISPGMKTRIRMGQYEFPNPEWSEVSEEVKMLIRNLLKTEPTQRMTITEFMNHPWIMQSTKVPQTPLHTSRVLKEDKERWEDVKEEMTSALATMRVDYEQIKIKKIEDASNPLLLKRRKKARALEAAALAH
Sequence of Akt1 (P31749 whole entry, species assumed): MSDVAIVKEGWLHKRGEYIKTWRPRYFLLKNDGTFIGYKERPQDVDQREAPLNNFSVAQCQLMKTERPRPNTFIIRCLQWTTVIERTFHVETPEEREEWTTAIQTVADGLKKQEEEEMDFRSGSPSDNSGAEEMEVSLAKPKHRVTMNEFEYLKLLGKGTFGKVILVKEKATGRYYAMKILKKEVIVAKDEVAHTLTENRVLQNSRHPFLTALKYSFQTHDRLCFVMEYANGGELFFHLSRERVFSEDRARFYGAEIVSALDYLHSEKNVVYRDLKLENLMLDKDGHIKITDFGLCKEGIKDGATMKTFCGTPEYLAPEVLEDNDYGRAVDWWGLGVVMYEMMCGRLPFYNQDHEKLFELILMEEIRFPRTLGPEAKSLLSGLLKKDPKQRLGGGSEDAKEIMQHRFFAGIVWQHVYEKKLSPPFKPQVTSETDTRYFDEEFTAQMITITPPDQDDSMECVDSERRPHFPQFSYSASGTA
Sequence of Pim2 (Q9P1W9 whole entry, species assumed): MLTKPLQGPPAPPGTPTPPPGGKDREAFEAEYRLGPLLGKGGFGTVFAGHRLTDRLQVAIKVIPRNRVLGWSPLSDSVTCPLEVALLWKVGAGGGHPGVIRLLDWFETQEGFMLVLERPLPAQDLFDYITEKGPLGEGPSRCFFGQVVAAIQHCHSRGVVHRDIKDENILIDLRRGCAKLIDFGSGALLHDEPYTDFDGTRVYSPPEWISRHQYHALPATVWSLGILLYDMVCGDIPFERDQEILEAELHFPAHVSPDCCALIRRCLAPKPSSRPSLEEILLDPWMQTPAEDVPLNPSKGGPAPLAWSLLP

As a reminder, the Km is the substrate concentration at which the rate is half of its maximum. The Vmax is the rate approached at saturating substrate. “Ac-AEE-CSox-IY*GEFEAKKKK-CONH2 [Src RDF]”: in experiment [1], the Km turned out to be 7 ± 1 µM, the maximal velocity (Vmax) turned out to be 3.4 ± 0.2 µmol/mg/min and the “Catalytic Efficiency” value is 28.

Consider Ac-AHLQRQLS*I-CSox-HH-CONH2 [MK2 RDF], for which, in experiment [2], the Km worked out at 1.2 ± 0.2 µM and the Vmax was 1.3 ± 0.1 µmol/mg/min.

Regarding Ac-ALRRAS*L-CSox-AA-CONH2 [PKA RDF], in experiment [3], the Km amounted to 2.6 ± 0.3 µM and the Vmax was determined as 17.9 ± 0.8 µmol/mg/min. Moreover, the “Catalytic Efficiency” value in experiment [3] (kcat/KM (min^-1 μM^-1) normalized to the BTF substrate) came out at 1.

In the case of “Ac-ARKRERAYS*F-CSox-HHA-CONH2 [Akt1 RDF]”, in [4], the Km worked out at 0.69 ± 0.11 µM and the Vmax was found to be 2.5 ± 0.2 µmol/mg/min.

On to “Ac-ARKRRRHPS*G-CSox-PTA-CONH2 [Pim2 RDF]”, for which, in experiment [5], the Km was 1.4 ± 0.1 µM and the Vmax was determined as 0.67 ± 0.02 µmol/mg/min.

For the substance Ac-E-CSox-IY*AAPFAKKK-CONH2 [Abl RDF], in experiment [6], the Km came to 10.5 ± 1.5 µM and the Vmax came out at 19.1 ± 1.0 µmol/mg/min.

With Ac-LKR-CSox-AS*FKKFA-CONH2 [PKCβI RDF], the “turnover by the kinase (in words)” value in [7] (Figure S3) is listed as “excellent substrates”. In experiment [7] (setting [10]), the Km came out at 0.81 ± 0.18 µM and the Vmax stood at 0.76 ± 0.06 µmol/mg/min.

Take Ac-LRRAS*L-DPro-Sox-G-CONH2 [PKA BTF]: in [3], the Km came out at 2.7 ± 0.4 µM and the Vmax turned out to be 26.5 ± 1.1 µmol/mg/min.

As for “Ac-R-CSox-DY*-Nle-TMQIGKK-CONH2 [IRK RDF]”, in experiment [8], the Km stood at 27.1 ± 3.9 µM, the Vmax came to 6.3 ± 0.4 µmol/mg/min and the “Catalytic Efficiency” value was 1.

In the case of Ac-RKRKGS*F-CSox-YGG-CONH2 [PKCδ RDF], in experiment [9] (Figure S3), the “turnover by the kinase (in words)” value was “excellent substrates”. In experiment [9] (setting [10]), the Km was 0.48 ± 0.07 µM and the Vmax amounted to 0.39 ± 0.02 µmol/mg/min.

On to Ac-Sox-PEIY*GEFEAKKKK-CONH2 [Src BTF], for which, in [1], the Km worked out at 30.7 ± 5.8 µM, the Vmax amounted to 0.54 ± 0.04 µmol/mg/min and the “Catalytic Efficiency” value is 1.

Regarding “Ac-Sox-PGDY*-Nle-TMQIGKK-CONH2 [IRK BTF]”, in experiment [8], the Km amounted to 25.7 ± 0.7 µM, the Vmax was 7.3 ± 2.2 µmol/mg/min and the “Catalytic Efficiency” value came to 1.
